# High-throughput results: PubChem, several laboratories
# Sampled rows, rich in hits. Any-hit rate of the full collection: about 1.3%.
# proCasp3 act: activates human procaspase-3. 0.11% of 330,000 active. recombinant procaspase-3 D3A, Ac-DEVD-pNA absorbance 405 nm. activation, % at 8.5 µM;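 active = activation above the mean of all tested compounds plus 3 SD, cut at about 21% in these data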;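 note: 0% = DMSO alone and 100% = DMSO wells spiked with extra 5 µM PC-3 D3A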
#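 material = Procaspase-3 D3A mutant | probe or stimulus = Ac-DEVD-pNA | compound = single dose, 8.5 µM nominal compound, 0.8% DMSO | timing = 1 h preincubation, 2 h reaction | measured by = 405 nm absorbance of p-nitroaniline, reads at 0 and 120 min | benchmarks = DMSO-only low control, 5 µM PC-3 D3A high control | repeats = singlicate, each compound tested once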
# proCasp7 act: counter-screen: procaspase-7 (human) activation | activation, % at 8.5 µM | AID 463210 | P55210 | recombinant procaspase-7, Ac-DEVD-pNA absorbance 405 nm; D23A/D198A/D206A triple mutant, cannot self-cleave; scale: DMSO 0, 5 µM enzyme 100 | 0.093% of 330,000 active;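 active = percent activation above the screen-wide mean plus 3 SD, cut at about 25% in these data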
#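 buffer or medium = Zinc-free HEPES/NaCl buffer, pH 7.4 | material = Procaspase-7 triple mutant (PC-7 D3A) | input = 2 µM procaspase-7 mutant as dispensed | signal = Epi-absorbance of released pNA at 405 nm, two timepoints | timing = 1 h preincubation, 2 h reaction | replicates = singlicate compound testing | evaluation = % activation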
# VLA-4 inh: inhibition in a human VLA-4 binding assay. P13612. AID 2557. 0.2% of 330,000 active. VLA-4 expressing cells, ligand binding flow cytometry. inhibition, % (about 7 µM as worked out from the volumes in the protocol); in the data active = inhibition above about 50%
# JMJD2C inh: blocks human GASC-1 demethylase activity | inhibition, % at 2.35 µM | 0.069% of 330,000 active | Q9H3R0 | GST-JMJD2C(1-420) H3K9me3 demethylation, DELFIA europium;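 active = more than half of a compound's replicate wells show inhibition beyond 50%, single wells judged on their own value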;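 note: signal counts dimethyl H3K9 product captured on neutravidin plate; 0% = median of DMSO wells and 100% = 0.3 times that DMSO median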
# Lipid droplet: modulators of hepatic lipid droplet formation | AML12 mouse hepatocytes, oleate lipid droplets, BODIPY imaging | inhibition, % at 6.5 µM | 0.4% of 240,000 active | AID 1656;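 active = lipid droplet intensity inhibited by at least 50%, with more than 500 cells counted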
#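 Assay system: AML12 hepatocytes (mouse) / Also added: 100 µM oleic acid challenge / Times: overnight treatment with compound plus oleate / Detection: high-content imaging of BODIPY-stained droplets and DAPI nuclei / Evaluation: % inhibition of lipid droplet signal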
# GRK2 inh: human GRK2 inhibition via aptamer displacement. inhibition of aptamer binding, % at 10 µM. P25098. 0.59% of 330,000 active. bead flow cytometry, FAM-aptamer displacement from GRK2. AID 488847;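 active = inhibition of aptamer binding above 40%, roughly 3 SD of noise, on plates passing a quality check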;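 note: median bead fluorescence of bound FAM aptamer so fluorescent compounds give negative values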
# Target sequence (P25098 whole entry, looked up): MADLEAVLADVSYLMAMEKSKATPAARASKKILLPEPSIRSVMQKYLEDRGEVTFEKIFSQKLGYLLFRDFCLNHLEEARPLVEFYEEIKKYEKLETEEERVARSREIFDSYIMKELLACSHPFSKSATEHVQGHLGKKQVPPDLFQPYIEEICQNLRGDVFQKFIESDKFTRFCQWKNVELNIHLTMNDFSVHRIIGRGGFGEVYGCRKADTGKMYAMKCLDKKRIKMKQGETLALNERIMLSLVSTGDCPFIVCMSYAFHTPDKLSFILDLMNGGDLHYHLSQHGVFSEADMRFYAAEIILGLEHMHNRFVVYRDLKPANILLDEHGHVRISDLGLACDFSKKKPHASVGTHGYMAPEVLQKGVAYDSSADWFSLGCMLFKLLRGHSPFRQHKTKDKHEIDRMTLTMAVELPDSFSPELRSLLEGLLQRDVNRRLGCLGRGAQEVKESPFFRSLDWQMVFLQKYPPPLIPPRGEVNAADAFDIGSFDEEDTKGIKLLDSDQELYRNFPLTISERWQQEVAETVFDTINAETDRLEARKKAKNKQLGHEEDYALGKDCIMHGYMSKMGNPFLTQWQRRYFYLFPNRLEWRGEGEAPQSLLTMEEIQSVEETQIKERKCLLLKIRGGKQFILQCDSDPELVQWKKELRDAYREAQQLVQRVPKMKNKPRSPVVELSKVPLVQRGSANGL
# GRK2 CP1: confirmation of human GRK2 inhibitors displacing RNA aptamer | 4% of 2,000 active | aptamer displacement, % at 10 µM | bead-bound GRK2, FAM-aptamer displacement, flow cytometry | shares compounds with GRK2 inh | AID 504451;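 active = aptamer displacement above 40%, near three times the noise of non-fluorescent compounds, on plates passing quality checks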;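 note: negative values mostly reflect intrinsic compound fluorescence rather than true enhancement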
# Aptamer quench SP: aptamer fluorescence quenching in GRK2 counter-screen; Carboxyfluorescein RNA aptamer on beads, flow cytometry quenching; stronger effect = lower value; fluorescence response (% of DMSO), % at 10 µM; shares compounds with GRK2 inh; 2,000 tested, under 10 active; AID 504580;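 active = compounds that quench the bead-bound fluorescent RNA probe, cutting fluorescence to under half of the solvent control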;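 note: counterscreen run without GRK2 so only probe quenching by compound is measured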
# GRK2 confirm 2: confirmation of human GRK2 inhibitors binding RNA aptamer site | shares compounds with GRK2 inh | bead-bound GRK2, FAM-aptamer displacement, flow cytometry | inhibition of aptamer binding, % at 10 µM | 360 tested, under 10 active | AID 504782;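 active = inhibition of aptamer binding above 40%, about triple the noise seen with nonglowing compounds, on plates passing quality control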;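 note: negative values mostly come from compounds that fluoresce themselves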
# FAM quench CP2: aptamer fluorescence quenching in GRK2 counter-screen; fluorescence response vs DMSO, % at 10 µM; 360 tested, under 10 active; carboxyfluorescein RNA aptamer beads, flow cytometry quenching; stronger effect = lower value; AID 588494; shares compounds with GRK2 inh;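 active = response vs DMSO under 50%, meaning signal dropped by over half, treated as fluorescence quencher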;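 note: labelled aptamer on streptavidin beads without GRK2 as a quench counter-screen; 100% = bead fluorescence of DMSO wells and lower means quenching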
# * marks the source's active call; other numbers are inactive results; i = inactive; / = not tested or not shown.
SMILES,proCasp3 act,proCasp7 act,VLA-4 inh,JMJD2C inh,Lipid droplet,GRK2 inh,GRK2 CP1,Aptamer quench SP,others
NS(=O)(=O)c1ccc(CNC(=O)c2cc(=O)[nH]c3ccccc23)cc1,4,-4,-3,10,-1,4,/,/,
Cn1c(N2CCN(C(c3ccccc3)c3ccccc3)CC2)nc2ccccc21,0,-9,8,-8,15,98*,-2,151,
Cc1cc(CNCc2cn(C)nc2-c2ccc(Oc3ccccc3)cc2)on1,5,-5,6,32,24,100*,0,101,
C/C=C/c1ccc(OCC(=O)N(C)CC(=O)Nc2ccc(F)cc2)c(OC)c1,-3,-7,-1,0,/,4,/,/,
O=C(NC1CCc2ccccc21)c1cc(COc2ccc(F)cc2Cl)on1 (stereo unspecified),-1,4,0,-6,5,1,/,/,
COc1ccc(NC(=O)COc2ccc(N(C)S(=O)(=O)c3ccc(Cl)cc3)cc2)cc1OC,2,-4,-6,-38,/,0,/,/,
COc1ccccc1CNC(=O)COC(=O)c1cc(-c2ccco2)nc2ccccc12,6,-16,5,7,17,49*,34,97,
COC(=O)[C@H](Cc1ccccc1)NC(=O)C1(OC(C)=O)CC(OC(C)=O)C(OC(C)=O)C(OC(C)=O)C1 (stereo partly specified),-3,6,33,21,30,63*,5,94,
CCCCCCCCCCCC(=O)NC1CCS(=O)(=O)C1 (stereo unspecified),-1,-3,4,14,0,0,/,/,
O=C1COc2ccc(C(=O)CSc3ccccc3C(=O)O)cc2N1,0,4,9,-7,16,1,/,/,
O=C(O)CC/C(=N/NC(=O)CNC(=O)C(c1ccccc1)c1ccccc1)c1ccccc1,1,0,7,4,7,90*,3,96,
COc1ccc(OC)c(S(=O)(=O)NCc2ccccn2)c1,0,4,-14,-2,8,0,/,/,
Cc1ccc(C)c(NC(=O)c2cnn3ccccc23)c1,-4,3,-6,-1,/,28,-1,101,
CCOC(=O)N1CCN(C(=O)Cc2ccccc2[N+](=O)[O-])CC1,-3,11,0,2,-4,1,/,/,
N#Cc1cccc2cccc(S(=O)(=O)N3CCOCC3)c12,4,-6,32,5,/,3,/,/,
O=C(NC1CC1)C1CCN(Cc2cnn(-c3ccccc3)c2-n2cccc2)CC1,3,15,21,2,2,0,/,/,
CC(NC(=O)COC(=O)c1cccnc1Cl)C12CC3CC(CC(C3)C1)C2 (stereo unspecified),14,10,-4,1,/,0,/,/,
CC1CN(C(=O)c2cccc(COc3ccccc3Cl)c2)CC(C)O1 (stereo unspecified),-5,-1,5,2,-8,98*,1,99,
O=C(Nc1ccc(OCC(=O)N2CCOCC2)cc1)c1cccc(Cl)c1,0,2,10,-1,34,4,/,/,
CSc1ccc(CN2CCN(S(=O)(=O)Cc3ccccc3)CC2)cc1,1,9,-14,0,0,55*,/,/,GRK2 confirm 2=-29;FAM quench CP2=103
O=C(CNC(=O)c1ccc(-c2ccccc2)cc1)Nc1ccc(S(=O)(=O)Nc2ncccn2)cc1,-2,-1,10,-7,13,2,/,/,
Cc1c([N+](=O)[O-])c(C(=O)NC2CCCC2)nn1C,/,/,/,-8,9,/,/,/,
Cc1ccc(-c2csc3ncn(CC#N)c(=O)c23)cc1C,9,6,-18,0,-65,86*,-1,93,
C=CC[C@H](CC(=O)N(CCO)Cc1ccccc1)C(=O)N[C@@H](COC(=O)[C@@H](CC=C)Cc1ccc(F)cc1)Cc1c[nH]c2ccccc12,0,5,15,10,/,0,/,/,
CN(Cc1ccccc1)C(=O)C1CCN(S(=O)(=O)c2cccc3nsnc23)CC1,-1,-1,1,-1,-17,2,/,/,
SMILES,proCasp3 act,proCasp7 act,VLA-4 inh,JMJD2C inh,Lipid droplet,GRK2 inh,GRK2 CP1,Aptamer quench SP,others
Fc1ccccc1N1CCN(C(c2ccncc2)c2nnnn2C2CCCC2)CC1 (stereo unspecified),1,1,7,0,/,53*,-2,104,
CCCNC(=O)C(Cc1cccc(C#N)c1)NC(=O)c1ccc(C#N)cc1 (stereo unspecified),2,11,4,2,/,82*,1,96,
COc1ccc(-c2cc(C(F)(F)F)nc(N3CCOCC3)n2)cc1OC,2,14,21,192,/,6,/,/,
COCOc1ccc(C=O)c(OCOC)c1,0,-1,38,1,/,98*,-1,100,
NS(=O)(=O)c1ccc(NS(=O)(=O)c2ccc(NC(=O)c3ccc(-c4ccccc4)cc3)cc2)cc1,1,-2,22,0,/,41*,-4,108,
O=C(c1ccc(Cl)c(S(=O)(=O)NCc2ccccc2)c1)N1CCN(c2ccccn2)CC1,-4,5,-6,-4,/,2,-2,103,
CCN(CC)CCN(CC)Cc1ccccc1Br,-12,-11,16,4,/,99*,2,101,
O=C(CSc1ccccc1)Nc1ccc(-c2nc3ccccc3[nH]2)cc1,1,-10,3,6,1,100*,/,/,GRK2 confirm 2=12;FAM quench CP2=101
Cc1ccc(C2C(N)C(=O)N2c2ccc(C)cc2)cc1 (stereo unspecified),5,-4,-5,7,-1,2,/,/,
CCC(=O)c1ccc(OCC(=O)OCC(=O)c2cc(C)n(C3CC3)c2C)cc1,3,0,-5,-7,/,0,/,/,
